Results on 15 compounds are retold here after ChEMBL document CHEMBL1137224, “Design, synthesis, and evaluation of 3,4-dihydro-2H-[1,4]diazepino[6,7,1-hi]indol-1-ones as inhibitors of poly(ADP-ribose) polymerase” (J Med Chem, 2004).

Usually IC50 stands for the concentration needed to halve the response being measured. As usually defined, the Ki is the dissociation constant of the complex between target and ligand, obtained from inhibition or displacement. A high value points to a looser hold on the target.

The test system of experiment [1] is A549. Nature of the experiment: In vitro cytotoxicity against human lung carcinoma A549 cells. The experiment is classed as functional, cell-based. The gist of the method:
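A549 cells seeded 16–24 h before treatment, then exposed to compound alone for 3 or 5 days. Relative cell number read by MTT (0.2 μg/μL, 4 h, DMSO-solubilized, 540 nm) or SRB (10% TCA fix 1 h at 4 °C, 0.4% SRB 30 min, Tris-solubilized, 515 nm). Cytotoxicity taken as % OD of treated versus mock-treated culture; IC50 reported.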

Experiment [2] concerns A549. The experiment in a line: In vitro cytotoxicity of compound at 0.4 uM in combination with topotecan against human lung carcinoma A549 cells. The experiment is classed as functional, cell-based. The gist of the method: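 A549 cells seeded 16–24 h ahead, then exposed to topotecan plus 0.4 μM PARP-1 inhibitor for 3 or 5 days. Cell number read by MTT (540 nm) or SRB (515 nm). Cytotoxicity expressed as % OD relative to mock-treated culture; topotecan IC50 reported in presence of inhibitor.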

Experiment [3] has as its system A549. The experiment in a line: Ratio of cytotoxicity of topotecan to cytotoxicity of compound at 0.4 uM in combination with topotecan. The experiment is classed as functional, Homo sapiens.
Experiment [4] has as its target Poly [ADP-ribose] polymerase 1 (Homo sapiens, UniProt P09874).

Poly [ADP-ribose] polymerase 1, sequence (P09874 whole entry): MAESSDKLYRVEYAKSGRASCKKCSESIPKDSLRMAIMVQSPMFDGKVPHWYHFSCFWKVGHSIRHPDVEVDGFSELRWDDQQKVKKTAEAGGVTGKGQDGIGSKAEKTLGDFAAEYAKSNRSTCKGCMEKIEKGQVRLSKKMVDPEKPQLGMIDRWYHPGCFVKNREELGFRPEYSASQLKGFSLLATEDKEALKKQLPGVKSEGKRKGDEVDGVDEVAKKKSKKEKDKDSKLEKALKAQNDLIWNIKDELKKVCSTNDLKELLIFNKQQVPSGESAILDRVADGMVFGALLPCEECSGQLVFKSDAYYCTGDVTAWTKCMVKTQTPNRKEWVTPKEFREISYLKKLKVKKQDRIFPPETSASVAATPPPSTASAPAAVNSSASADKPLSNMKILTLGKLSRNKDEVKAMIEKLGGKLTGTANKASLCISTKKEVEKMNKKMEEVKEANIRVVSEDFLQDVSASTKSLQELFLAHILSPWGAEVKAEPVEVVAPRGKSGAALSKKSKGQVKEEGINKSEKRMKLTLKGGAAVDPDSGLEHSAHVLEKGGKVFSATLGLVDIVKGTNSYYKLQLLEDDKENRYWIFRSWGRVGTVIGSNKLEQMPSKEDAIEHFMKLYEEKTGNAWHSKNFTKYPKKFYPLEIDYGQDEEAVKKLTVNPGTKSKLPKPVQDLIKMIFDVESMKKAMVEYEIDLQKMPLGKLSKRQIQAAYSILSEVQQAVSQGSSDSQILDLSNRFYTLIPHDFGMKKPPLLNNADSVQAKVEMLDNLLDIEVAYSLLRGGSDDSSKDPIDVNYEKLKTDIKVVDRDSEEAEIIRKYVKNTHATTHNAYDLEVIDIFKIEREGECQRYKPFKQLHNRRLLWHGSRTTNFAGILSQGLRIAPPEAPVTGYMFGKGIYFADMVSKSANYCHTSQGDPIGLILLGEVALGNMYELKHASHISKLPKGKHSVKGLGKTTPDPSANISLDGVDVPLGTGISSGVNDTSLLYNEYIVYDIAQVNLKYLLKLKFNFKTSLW

As for `Cc1c(-c2ccc(F)cc2)n2c3c(cccc13)C(=O)NCC2`, the IC50 stood at 6000 nM with A549 [1] and 21.8 nM in the experiment with A549 [2]. Also, the PF50 with A549 [3] was 1.1.

`O=C1NCCn2c(-c3ccc(Cl)cc3)cc3cccc1c32`: the IC50 with A549 [1] stood at 3000 nM; with A549 [2], 13.3 nM. Further, the PF50 in the experiment with A549 [3] is 1.8.

Turning to `O=C1NCCn2c(-c3ccc(F)cc3)c(/C=N/O)c3cccc1c32`, the figures for the IC50 in the experiment on A549 [1] and in the experiment with A549 [2] were under 800 nM and 20 nM, respectively. Also, the PF50 in the experiment with A549 [3] was determined as 1.2.

As for `Cc1cccc2c1CCNC2=O`, the Ki in experiment [4] was found to be 70 nM.

Regarding `CN(C)Cc1ccc(-c2cc3cccc4c3n2CCNC4=O)cc1`, the results for the IC50 in the experiment on A549 [1] and in the experiment with A549 [2] were 7000 nM and 12.6 nM, respectively. In addition, the PF50 in the experiment on A549 [3] is 1.9. Further, in experiment [4], the affinity, expressed as Ki, was 6.4 nM.

In the case of `CN(C)Cc1cccc(-c2cc3cccc4c3n2CCNC4=O)c1`, the concentration for half-maximal inhibition (IC50) in the experiment with A549 [1] amounted to 11000 nM; in the experiment with A549 [2], 15 nM. Further, the PF50 with A549 [3] was 1.6.

In turn, `CNCc1cccc(-c2cc3cccc4c3n2CCNC4=O)c1` registered an inhibition constant (Ki) in experiment [4] of 6.9 nM.

Take `NN/N=C/c1c(-c2ccc(F)cc2)n2c3c(cccc13)C(=O)NCC2`: in experiment [4], the inhibitory constant (Ki) was determined as 57 nM.

Turning to `O=C1NCCn2c(-c3cccc(Cn4cccc4)c3)cc3cccc1c32`, the Ki in experiment [4] was found to be 12.5 nM.

For `O=C1NCCn2c(-c3ccc(F)cc3)cc3cccc1c32`, the IC50 in the experiment with A549 [1] stood at 8000 nM; in the experiment on A549 [2], 13.3 nM. Also, the PF50 with A549 [3] was 1.8.

Turning to `N=C(NO)C1c2cccc3c2N(CCNC3=O)C1c1ccc(F)cc1` (stereo not given), the Ki in experiment [4] is 87 nM.

As for `O=C1NCCn2cc(/C=N/O)c3cccc1c32`, the IC50 in the experiment with A549 [1] turned out to be 8000 nM; with A549 [2] it was 18.5 nM. For the same compound, the PF50 in the experiment on A549 [3] came to 1.3.

In experiment [4], `O=C1NCCn2c(-c3ccc(Cn4cccc4)cc3)cc3cccc1c32` yielded an inhibition constant (Ki) of 6.8 nM.

`Cc1nc2c(O)cccc2c(=O)[nH]1` yielded an inhibitory constant (Ki) in experiment [4] of 52 nM.

With `O=Cc1cn2c3c(cccc13)C(=O)NCC2`, in experiment [4], affinity was put at a Ki of 176 nM.
